# From ChEMBL document CHEMBL1156019, “Synthesis and small-animal positron emission tomography evaluation of [11C]-elacridar as a radiotracer to assess the distribution of P-glycoprotein at the blood-brain barrier” (J Med Chem, 2009)
# Key:
# Brain [1] = experiment: Biodistribution of rat brain at 20 MBq, iv after 30 mins post-injection in presence of cyclosporine A treated before compound infusion relative to basal level; assay type: ADME, organism-based; settings: in vivo, 0.5 h
# Blood [2] = experiment: Biodistribution in Bcrp1 knockout mouse blood assessed per gram of tissue at 42 +/- 6 MBq, iv after 20 mins by gamma counting; settings: in vivo
# Brain [3] = experiment: Ratio of drug level in Bcrp1 knockout mouse brain to wild type mouse brain; assay type: ADME, tissue-based; settings: in vivo
# Summary of the method: (§1)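 Wild-type FVB, Mdr1a/b(-/-) and Bcrp1(-/-) female mice (25-30 g), isoflurane-anesthetized and kept warm. [11C]-1 42±6 MBq i.v. bolus via tail vein, with a 60-min dynamic microPET scan started at injection. Whole-brain %ID/g read from time-activity curves at 18 min; knockout/wild-type ratios taken at 18 min; n=3; two-tailed unpaired t-test.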
# Blood [4] = experiment: Biodistribution in wild type mouse blood assessed per gram of tissue at 42 +/- 6 MBq, iv after 20 mins by gamma counting; settings: in vivo
# Brain [5] = experiment: Biodistribution in Mdr1a/b knockout mouse brain assessed per gram of tissue, iv after 18 mins; settings: in vivo, 0.3 h
# [6] = Ratio of drug level in wild type mouse brain to naive rat brain; assay type: ADME, tissue-based; settings: in vivo
# Summary of the method: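 Whole-brain %ID/g at 18 min after i.v. [11C]-1, from dynamic PET. Wild-type female FVB mice received 42±6 MBq via tail vein. Naive rats (baseline scan, before any unlabeled compound) received 118±40 MBq via femoral vein catheter. Both groups under isoflurane; n=3 each.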
# Brain [7] = experiment: Biodistribution in naive rat brain assessed per gram of tissue at 118 +/- 40 MBq, iv after 0.6 mins by positron emission tomography; assay type: ADME, organism-based; settings: in vivo, 0.01 h
# Summary of the method: (§2)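 Naïve rats under 1.5-2% isoflurane with femoral artery and vein catheters; [11C]-tracer 118±40 MBq i.v. bolus over ~30 s; dynamic microPET. Scan 1: unlabeled compound 5 mg/kg i.v. at 60 min, then 90 min more acquisition; scan 2 given 2 h after unlabeled dose. Whole-brain TACs as %ID/g; arterial blood sampled serially and gamma counted. n=3, mean ± SD.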
# Brain [8] = experiment: Biodistribution in naive rat brain assessed per gram of tissue at 118 +/- 40 MBq, iv after 18 mins by positron emission tomography; assay type: ADME, organism-based; settings: in vivo, 0.3 h; summary of the method: as §2
# Brain [9] = experiment: Ratio of drug level in Mdr1a/b knockout mouse brain to wild type mouse brain; assay type: ADME, tissue-based; settings: in vivo; summary of the method: as §1
# Brain [10] = experiment: Biodistribution in wild type mouse brain assessed per gram of tissue, iv after 18 mins; settings: in vivo, 0.3 h
# Brain [11] = experiment: Biodistribution in Bcrp1 knockout mouse brain assessed per gram of tissue, iv after 18 mins; settings: in vivo, 0.3 h
# Blood [12] = experiment: Biodistribution in Mdr1a/b knockout mouse blood assessed per gram of tissue at 42 +/- 6 MBq, iv after 20 mins by gamma counting; settings: in vivo
# Blood [13] = experiment: Biodistribution in naive rat blood assessed per gram of tissue at 118 +/- 40 MBq, iv after 20 mins by gamma counting; assay type: ADME, organism-based; settings: in vivo; summary of the method: as §2
# Brain [14] = experiment: Ratio of drug level in naive rat brain at 118 +/- 40 MBq, iv administered 2 hrs after unlabeled elacridar infusion to drug level in naive rat brain at 118 +/- 40 MBq, iv administered before unlabeled elacridar infusion; assay type: ADME, organism-based; settings: in vivo
# Summary of the method: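 Naive rats under isoflurane with femoral artery and vein catheters; n=3. Scan 1: [11C]-1 118±40 MBq i.v. bolus over about 30 s, then dynamic PET. At 60 min, unlabeled 1 (5 mg/kg) i.v. over about 20 s, then 90 min more imaging. Scan 2 run 2 h after unlabeled dose. Whole-brain %ID/g at 18 min compared as scan 2/scan 1; two-tailed paired t-test.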
# Brain [15] = experiment: Biodistribution in naive rat brain assessed per gram of tissue at 118 +/- 40 MBq, iv administered 2 hrs after unlabeled elacridar infusion measured after 18 mins by positron emission tomography; assay type: ADME, organism-based; settings: in vivo, 0.3 h; summary of the method: as §2
# Rattus norvegicus = species on record: Rattus norvegicus; settings: Sprague-Dawley, 10 M
# [16] = Inhibition of P-gp-mediated [3H]daunorubicin transport in Wistar rat hepatocytes by scintillation counting; assay type: cell-based; settings: hepatocyte
# Brain [17] = experiment: Biodistribution in naive rat brain assessed per gram of tissue at 118 +/- 40 MBq, iv after 130 mins by positron emission tomography; assay type: ADME, organism-based; settings: in vivo; summary of the method: as §2
# Caco-2 = experiment: Ratio of permeability from basolateral to apical side over apical to basolateral side in human Caco-2 cells
smiles,measurement,setting,value
[11CH3]OC(=O)c1cnc2n1CCc1ccccc1C2=C1CCN(CCc2ccc(OCc3ccc4ccccc4n3)cc2)CC1,fold change (FC),Brain [1],6
COc1cc2c(cc1OC)CN(CCc1ccc(NC(=O)c3cccc4c(=O)c5cccc(O[11CH3])c5[nH]c34)cc1)CC2,Drug uptake,Blood [2],0.89 %ID
same,Ratio,Brain [3],1.3
same,Drug uptake,Blood [4],0.97 %ID
same,Drug uptake,Brain [5],1.8 %ID
same,Ratio,[6],10
same,Drug uptake,Brain [7],0.23 %ID
same,Drug uptake,Brain [8],0.07 %ID
same,Ratio,Brain [9],2.5
same,Drug uptake,Brain [10],0.72 %ID
same,Drug uptake,Brain [11],0.9 %ID
same,Drug uptake,Blood [12],0.64 %ID
same,Drug uptake,Blood [13],0.02 %ID
COc1cc2c(cc1OC)CN(CCc1ccc(NC(=O)c3cccc4c(=O)c5cccc(OC)c5[nH]c34)cc1)CC2,Ratio,Brain [14],5.4
same,Drug uptake,Brain [15],0.4 %ID
same,inhibition,Rattus norvegicus,63%
same,Ki,[16],0.035 µM
same,Drug uptake,Brain [17],0.28 %ID
same,Ratio,Caco-2,< 2
